Experimental findings from ChEMBL document CHEMBL1143565, “Pyrido[2,3-d]pyrimidin-7-ones as specific inhibitors of cyclin-dependent kinase 4” (J Med Chem, 2005) are described below.

SMILES strings stand for the structures.

What all share (type): protein-complex assay
Test [1] deals with Cyclin-dependent kinase 4/cyclin D (Homo sapiens, UniProt P11802). Description: (§1) Inhibition of [32P]ATP binding to Cyclin dependant kinase 4-cyclin D. The gist of the method: (§2)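 Human recombinant Cdk–cyclin holoenzymes expressed in insect cells via baculovirus. Each reaction held 20 ng enzyme, 1 µg GST-retinoblastoma substrate and inhibitor dilutions in 20 mM Tris pH 7.4, 50 mM NaCl, 1 mM DTT, 10 mM MgCl2. Started with [32P]ATP (0.25 µCi), at 25 µM for Cdk4 or 12 µM for Cdk2/E, Cdk2/A and Cdc2/B. Ran 15 min at 25 °C. Stopped with TCA and precipitated ≥1 h at 4 °C.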

Test [2] has as its target Cyclin-dependent kinase 1/cyclin B (Homo sapiens, UniProt P06493). Description: Inhibition of [32P]ATP binding to Cyclin dependent kinase 1-cyclin B. The method in brief:
as §2

Test [3] concerns the target Cyclin-dependent kinase 2/cyclin E (Homo sapiens, UniProt P24941). In words: Inhibition of [32P]ATP binding to Cyclin dependent kinase 2-cyclin E. The method in brief: (§3)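 Human recombinant Cdk–cyclin holoenzymes expressed in insect cells via baculovirus. Each reaction held 20 ng enzyme, 1 µg GST-retinoblastoma substrate and inhibitor dilutions in 20 mM Tris pH 7.4, 50 mM NaCl, 1 mM DTT, 10 mM MgCl2. Stopped with TCA and precipitated ≥1 h at 4 °C.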

Test [4] addresses Cyclin-dependent kinase 2/cyclin A (Homo sapiens, UniProt P24941). Description: (§4) Inhibition of [32P]ATP binding to Cyclin dependent kinase 2-cyclin A. The gist of the method: as §3
In test [5] the target is Cyclin-dependent kinase 4/cyclin D (Homo sapiens, UniProt P11802+P24385+P30281+P30279). The test is described as §1. The method in brief:
as §2

The target of test [6] is Cyclin-dependent kinase 2/cyclin A (Homo sapiens, UniProt P24941+P20248+P78396). The description is as §4. The method in brief:
as §3

Chain of Cyclin-dependent kinase 4/cyclin D (Homo sapiens, UniProt P11802+P24385+P30281+P30279) (P11802 whole entry): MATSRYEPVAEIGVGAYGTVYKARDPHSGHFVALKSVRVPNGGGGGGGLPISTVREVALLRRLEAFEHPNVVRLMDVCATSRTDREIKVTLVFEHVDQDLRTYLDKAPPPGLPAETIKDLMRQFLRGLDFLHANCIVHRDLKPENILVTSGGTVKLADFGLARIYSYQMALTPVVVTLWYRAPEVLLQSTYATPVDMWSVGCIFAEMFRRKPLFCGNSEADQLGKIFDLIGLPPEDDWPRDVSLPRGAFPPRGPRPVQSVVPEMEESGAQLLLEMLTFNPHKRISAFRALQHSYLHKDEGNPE
Chain of Cyclin-dependent kinase 4/cyclin D (Homo sapiens, UniProt P11802+P24385+P30281+P30279) (P24385 whole entry): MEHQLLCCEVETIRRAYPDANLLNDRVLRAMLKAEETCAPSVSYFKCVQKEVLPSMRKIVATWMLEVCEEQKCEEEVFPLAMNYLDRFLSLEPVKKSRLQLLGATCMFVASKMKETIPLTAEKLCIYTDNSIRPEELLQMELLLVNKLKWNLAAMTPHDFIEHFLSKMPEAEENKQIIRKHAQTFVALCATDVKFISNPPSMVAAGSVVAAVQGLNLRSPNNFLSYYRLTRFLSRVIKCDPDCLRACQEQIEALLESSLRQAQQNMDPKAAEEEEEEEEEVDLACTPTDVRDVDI
Chain of Cyclin-dependent kinase 4/cyclin D (Homo sapiens, UniProt P11802+P24385+P30281+P30279) (P30281 whole entry): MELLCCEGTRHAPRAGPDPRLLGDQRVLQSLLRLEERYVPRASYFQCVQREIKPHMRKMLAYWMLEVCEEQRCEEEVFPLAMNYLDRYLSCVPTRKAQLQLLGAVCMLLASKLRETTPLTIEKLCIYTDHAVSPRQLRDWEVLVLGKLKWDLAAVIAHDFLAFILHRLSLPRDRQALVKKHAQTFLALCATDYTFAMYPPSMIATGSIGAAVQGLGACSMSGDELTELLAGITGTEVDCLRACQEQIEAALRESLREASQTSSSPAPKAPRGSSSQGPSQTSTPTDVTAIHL
Chain of Cyclin-dependent kinase 4/cyclin D (Homo sapiens, UniProt P11802+P24385+P30281+P30279) (P30279 whole entry): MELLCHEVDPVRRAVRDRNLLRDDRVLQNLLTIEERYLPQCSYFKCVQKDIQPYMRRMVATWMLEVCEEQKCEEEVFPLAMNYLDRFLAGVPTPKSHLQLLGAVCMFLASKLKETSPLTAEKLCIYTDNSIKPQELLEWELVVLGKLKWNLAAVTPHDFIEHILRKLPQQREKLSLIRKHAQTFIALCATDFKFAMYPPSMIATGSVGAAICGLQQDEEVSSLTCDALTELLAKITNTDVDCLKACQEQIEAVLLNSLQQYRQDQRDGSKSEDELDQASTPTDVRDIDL

With `Cc1cc(=O)n(C2CCCC2)c2nc(Nc3ccc(N4CCNC(C)(C)C4)cc3)ncc12`, the IC50 in test [1] was 0.065 µM; in test [2] it was greater than 5 µM; in test [3] it was greater than 5 µM; in test [4], greater than 5 µM.

For `Cc1c(C)c2cnc(Nc3ccc(N4CCNCC4)cc3)nc2n(C2CCCC2)c1=O`, the 50% inhibitory concentration (IC50) in test [1] is 0.165 µM; in test [2] it was greater than 5 µM; in test [3], greater than 5 µM.

Turning to `O=c1cc(C(F)(F)F)c2cnc(Nc3ccc(N4CCNCC4)cc3)nc2n1C1CCCC1`, the IC50 is 2.65 µM in test [1], greater than 5 µM in test [2], greater than 5 µM in test [3] and greater than 5 µM in test [4].

On to `O=c1ccc2cnc(Nc3ccc(N4CCC(CCCO)CC4)cc3)nc2n1C1CCCC1`, for which the IC50 is greater than 5 µM in test [2] and 4.55 µM in test [3].

As to `Cc1cc(=O)n(C2CCCC2)c2nc(Nc3ccc(N4CCC(N)C4)cc3)ncc12` (centres undefined), the values for the IC50 in test [1] and in test [2] were 0.064 µM and greater than 5 µM, respectively.

On to `Cc1cc(=O)n(C2CCCC2)c2nc(Nc3ccc(N4CCN(C=O)CC4)cc3)ncc12`, for which the 50% inhibitory concentration (IC50) is 0.161 µM in test [1], greater than 5 µM in test [2], greater than 5 µM in test [3] and greater than 5 µM in test [4].

`Cc1cc(=O)n(C2CCCC2)c2nc(Nc3ccc(N4CCC(CCCO)CC4)cc3)ncc12`: the IC50 in test [1] was 0.114 µM; in test [2], greater than 5 µM; in test [3], greater than 5 µM; in test [4] it was greater than 5 µM.

As to `Cc1c(I)c(=O)n(C2CCCC2)c2nc(Nc3ccc(N4CCNCC4)cc3)ncc12`, the IC50 in test [1] was 0.005 µM; in test [2], 1.87 µM; in test [3], 0.365 µM; in test [4], 0.443 µM.

As for `O=c1ccc2cnc(Nc3ccc(N4CCCCC4)cc3)nc2n1C1CCCC1`, the IC50 in test [1] stood at 0.01 µM; in test [2] it was 0.57 µM; in test [3], 0.246 µM; in test [4], 0.66 µM.

Take `Cc1cc(=O)n(C2CCCC2)c2nc(Nc3ccc(N4CCNCC4)cc3)ncc12`: the IC50 in test [1] was 0.014 µM; in test [2] it was greater than 5 µM.

On to `Cc1cc(=O)n(C2CCCC2)c2nc(Nc3ccc(N4CCOCC4)cc3)ncc12`, for which the 50% inhibitory concentration (IC50) is 0.116 µM in test [1], 1.12 µM in test [2], greater than 5 µM in test [3] and greater than 5 µM in test [4].

For the compound `CC(=O)N1CCN(c2ccc(Nc3ncc4c(C)cc(=O)n(C5CCCC5)c4n3)cc2)CC1`, the IC50 in test [1] was 0.103 µM; in test [2] it was greater than 5 µM; in test [3], greater than 5 µM; in test [4], greater than 5 µM.

Take `Cc1cc(=O)n(C2CCCC2)c2nc(Nc3ccc(N4CCC(O)C4)cc3)ncc12` (centres undefined): the IC50 was 0.26 µM in test [1] and greater than 5 µM in test [2].

Regarding `Cc1cc(=O)n(C2CCCC2)c2nc(Nc3ccc(N4CCCCC4)cc3)ncc12`, the figures for the IC50 in test [1] and in test [4] were 0.18 µM and greater than 5 µM, respectively.

`CCOC(=O)c1c(C)c2cnc(Nc3ccc(N4CCNCC4)cc3)nc2n(C2CCCC2)c1=O`: the half-maximal inhibitory concentration (IC50) is 0.006 µM in test [5], greater than 5 µM in test [2], greater than 5 µM in test [3] and greater than 5 µM in test [4].

Take `Cc1cc(=O)n(C2CCCC2)c2nc(Nc3ccc(N4CCNCC4)c(Cl)c3)ncc12`: the IC50 in test [1] was 0.028 µM; in test [2], greater than 5 µM; in test [3], greater than 5 µM; in test [4] it was greater than 5 µM.

For `Cc1c(Cl)c(=O)n(C2CCCC2)c2nc(Nc3ccc(N4CCNCC4)cc3)ncc12`, the half-inhibitory concentration (IC50) was 0.016 µM in test [1], greater than 5 µM in test [2], 1.5 µM in test [3] and 1.62 µM in test [4].

Turning to `O=c1ccc2cnc(Nc3ccc(N4CCNCC4)cc3)nc2n1C1CCCC1`, the IC50 in test [3] came out at 0.08 µM.

`O=c1ccc2cnc(Nc3ccc(N4CCOCC4)cc3)nc2n1C1CCCC1`: the IC50 in test [1] was 0.01 µM; in test [2], 0.275 µM; in test [3], 0.085 µM; in test [4] it was 0.028 µM.

As for `CCc1cc(=O)n(C2CCCC2)c2nc(Nc3ccc(N4CCNCC4)cc3)ncc12`, the half-inhibitory concentration (IC50) in test [1] is 0.655 µM; in test [2], greater than 5 µM; in test [3] it was greater than 5 µM; in test [4], greater than 5 µM.

For `CN1CCN(c2ccc(Nc3ncc4ccc(=O)n(C5CCCC5)c4n3)cc2)CC1`, the concentration for half-maximal inhibition (IC50) is 0.007 µM in test [1], 0.039 µM in test [3] and 0.014 µM in test [4].

As for `Cc1c(F)c(=O)n(C2CCCC2)c2nc(Nc3ccc(N4CCNCC4)cc3)ncc12`, the IC50 in test [1] was 0.03 µM; in test [2] it was greater than 5 µM; in test [3], greater than 5 µM; in test [4], greater than 5 µM.

Turning to `Cc1cc(=O)n(C2CCCC2)c2nc(Nc3ccc(N4CCCNCC4)cc3)ncc12`, the IC50 in test [1] was 0.052 µM; in test [2], greater than 5 µM; in test [3], greater than 5 µM; in test [4] it was greater than 5 µM.

`CCc1c(C)c2cnc(Nc3ccc(N4CCNCC4)cc3)nc2n(C2CCCC2)c1=O`: the 50% inhibitory concentration (IC50) in test [1] stood at 0.025 µM; in test [2], 4.12 µM; in test [3] it was 1.65 µM; in test [4], 1.54 µM.

On to `Cc1c(Br)c(=O)n(C2CCCC2)c2nc(Nc3ccc(N4CCNCC4)cc3)ncc12`, for which the IC50 was 2.61 µM in test [2], 0.95 µM in test [3] and 0.439 µM in test [6].

Turning to `Cc1cc(=O)n(C2CCCC2)c2nc(Nc3ccc(N4CCN(C(=O)OC(C)(C)C)CC4)cc3)ncc12`, the IC50 in test [1] was 0.425 µM; in test [3], greater than 5 µM; in test [4], greater than 5 µM.

Consider `COC(=O)c1c(C)c2cnc(Nc3ccc(N4CCNCC4)cc3)nc2n(C2CCCC2)c1=O`, for which the IC50 was 0.004 µM in test [1], greater than 5 µM in test [2], greater than 5 µM in test [3] and 2.82 µM in test [4].

For `Cc1cc(=O)n(CCC(C)C)c2nc(Nc3ccc(N4CCNCC4)cc3)ncc12`, the 50% inhibitory concentration (IC50) in test [1] is 1.07 µM; in test [2], greater than 5 µM; in test [3] it was greater than 5 µM; in test [4], greater than 5 µM.

For `Cc1cc(=O)n(C2CCCC2)c2nc(Nc3ccc(N4C[C@@H](C)N[C@@H](C)C4)cc3)ncc12`, the half-inhibitory concentration (IC50) in test [1] was 0.24 µM; in test [2] it was greater than 5 µM; in test [3] it was greater than 5 µM.

For `Cc1cc(=O)n(C2CCCC2)c2nc(Nc3ccc(N4CCN(CCO)CC4)cc3)ncc12`, the half-inhibitory concentration (IC50) in test [1] is 0.035 µM; in test [2] it was greater than 5 µM; in test [3] it was greater than 5 µM; in test [4], greater than 5 µM.

Regarding `Cc1cc(=O)n(C2CCCC2)c2nc(Nc3ccc(N4CCN(C)CC4)cc3)ncc12`, the IC50 in test [1] was 0.018 µM; in test [2], greater than 5 µM; in test [3], greater than 5 µM; in test [4], greater than 5 µM.

In the case of `Cc1c(C(=O)O)c(=O)n(C2CCCC2)c2nc(Nc3ccc(N4CCNCC4)cc3)ncc12`, the IC50 in test [1] was 0.032 µM; in test [2] it was greater than 5 µM; in test [3] it was greater than 5 µM; in test [4], greater than 5 µM.

For `Cc1cc(=O)n(C(C)C)c2nc(Nc3ccc(N4CCNCC4)cc3)ncc12`, the half-maximal inhibitory concentration (IC50) is 0.265 µM in test [1], greater than 5 µM in test [2], greater than 5 µM in test [3] and greater than 5 µM in test [4].
